{
  "source": "PubChem BioAssay AID686992",
  "about": "(Broad Institute, 2013)",
  "note": "About 960 (0.37%) of roughly 260,000 compounds were called active.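 Rule for the calls: active = mean E-selectin-positive cell signal at least 10% of the positive control, reached in at least 60% of replicates, without over 20% cell loss; inconclusive = no rule given, readout overlaps actives, possibly toxicity-flagged; inactive = the rest, including those meeting only one limit.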 Many of the other results were omitted from the sample, so actives are more common in it than they were.",
  "data": [
    {"target": "E-selectin (Homo sapiens) (UniProt P16581)", "sequence (P16581 whole entry, looked up)": "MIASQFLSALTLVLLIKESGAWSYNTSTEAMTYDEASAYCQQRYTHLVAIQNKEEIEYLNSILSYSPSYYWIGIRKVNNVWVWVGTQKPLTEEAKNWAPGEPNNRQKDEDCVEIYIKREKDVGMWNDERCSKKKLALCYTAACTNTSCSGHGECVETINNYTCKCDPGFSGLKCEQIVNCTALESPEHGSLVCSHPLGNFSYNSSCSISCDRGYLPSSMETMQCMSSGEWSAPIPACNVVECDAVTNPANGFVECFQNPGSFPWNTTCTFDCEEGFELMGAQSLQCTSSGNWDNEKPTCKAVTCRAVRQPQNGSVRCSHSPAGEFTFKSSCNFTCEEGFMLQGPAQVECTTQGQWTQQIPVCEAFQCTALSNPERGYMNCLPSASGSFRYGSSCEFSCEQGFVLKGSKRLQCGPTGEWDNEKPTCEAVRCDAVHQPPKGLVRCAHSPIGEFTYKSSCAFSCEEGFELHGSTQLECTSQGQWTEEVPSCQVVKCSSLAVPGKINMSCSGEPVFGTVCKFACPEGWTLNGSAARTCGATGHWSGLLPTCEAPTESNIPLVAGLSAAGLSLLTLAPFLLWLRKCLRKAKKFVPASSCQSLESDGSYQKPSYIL", "experiment": "inducers of endothelial E-selectin expression – imaging, HUVEC, immunofluorescence imaging, single point, primary screen (AID 686992);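 note: signal is the percent of cells scored E-selectin positive by PE staining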", "details": "at 7.58 µM, stronger effect = higher value, normalized: neutral wells 0, TNF-alpha wells 100", "in_short": "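System: HUVEC, human umbilical vein endothelial cells; quantity: 3,000 cells/well; buffer or medium: EGM-2 medium, gelatin-coated wells; dosing: single-point compound dose; detection: immunofluorescence imaging; evaluation: % PE-positive cells; benchmarks: TNF-alpha, DMSO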", "values": [
      {"smiles": "CCOC(=O)C(=Cc1ccccc1)C(=O)c1ccccc1", "activation": "-0.023% (inactive)"},
      {"smiles": "COC(=O)C[C@H]1CC[C@H]2[C@H](COc3ccc(NC(=O)C4CC4)cc3C(=O)N2C)O1", "activation": "-0.049% (inactive)"},
      {"smiles": "O=C(Cc1ccc(-n2c(=O)c3sccc3n(Cc3ccc(F)cc3)c2=O)cc1)NCc1ccco1", "activation": "159% (active)"},
      {"smiles": "Cc1ccc(Nc2nc(-c3sc(NC(=O)c4ccccc4)nc3C)cs2)cc1", "activation": "0.138% (inactive)"},
      {"smiles": "O=C(Nc1ccc(Br)cc1)c1cc(S(=O)(=O)Nc2ccccn2)ccc1Cl", "activation": "0.225% (inactive)"},
      {"smiles": "O=C(NC1CCCC1)[C@@H]1[C@@H](CO)[C@@H]2Cn3c(ccc(-c4ccc(F)cc4)c3=O)[C@H]1N2Cc1cocn1", "activation": "0.192% (inactive)"},
      {"smiles": "C[C@H]1CN([C@@H](C)CO)C(=O)Cc2cc(NC(=O)CCC(F)(F)F)ccc2O[C@H]1CN(C)C(=O)NC1CCCCC1", "activation": "0.0445% (inactive)"},
      {"smiles": "O=C(CN1CCOCC1)NC[C@@H]1N[C@@H](CO)[C@@H]1c1ccc(-c2ccccc2)cc1", "activation": "0.253% (inactive)"},
      {"smiles": "O=C(C[C@H]1CC[C@@H]2[C@H](COC[C@H](O)CN2CCC(F)(F)F)O1)NCC1CC1", "activation": "-0.0615% (inactive)"},
      {"smiles": "C[C@H]1CN([C@@H](C)CO)C(=O)Cc2cc(NC(=O)Nc3ccc(F)cc3)ccc2O[C@H]1CN(C)C(=O)Nc1ccc(C(F)(F)F)cc1", "activation": "29.7% (active)"},
      {"smiles": "COc1ccc(C2c3[nH]c4ccccc4c3C[C@H]3C(=O)N(CC(C)C)CC(=O)N23)c(OC)c1", "note": "(stereo partly specified)", "activation": "61.1% (active)"},
      {"smiles": "C[C@@H]1CN([C@H](C)CO)C(=O)c2cccc(NC(=O)c3cnccn3)c2O[C@@H]1CN(C)Cc1ccncc1", "activation": "-11.9% (inactive)"},
      {"smiles": "CC1CC(=O)Nc2ccccc2N1C(=O)COc1ccc2cc(Br)ccc2c1", "note": "(stereo unspecified)", "activation": "0.0775% (inactive)"},
      {"smiles": "CCNC(=O)CC1C(=O)N(c2ccc(OC)cc2)C(=O)N1CCOC", "note": "(stereo unspecified)", "activation": "35.7% (active)"},
      {"smiles": "COC(=O)[C@@H]1[C@@H](CO)[C@@H]2Cn3c(ccc(-c4ccc(OC)cc4)c3=O)[C@@H]2N1C", "activation": "0.459% (inactive)"},
      {"smiles": "C[C@H]1CN([C@@H](C)CO)C(=O)Cc2cc(NC(=O)Cc3cn(C)c4ccccc34)ccc2O[C@@H]1CN(C)Cc1ccc(C(F)(F)F)cc1", "activation": "12.9% (inactive)"},
      {"smiles": "Cc1ccccc1NC(=O)c1cc(S(=O)(=O)Nc2cccc(C(=O)O)c2)ccc1Cl", "activation": "65.6% (active)"},
      {"smiles": "CCC(=O)Nc1ccc2c(c1)C(=O)N(C)[C@@H]1CC[C@@H](CC(=O)NCCN3CCCCC3)O[C@@H]1CO2", "activation": "-0.0795% (inactive)"},
      {"smiles": "O=S(=O)(NCCCN1CCOCC1)c1ccc(F)c(Cl)c1", "activation": "82.5% (active)"},
      {"smiles": "Cc1noc(C)c1NC(=O)Nc1ccc2c(c1)CC(=O)N([C@H](C)CO)C[C@@H](C)[C@@H](CN(C)Cc1ccc(C(F)(F)F)cc1)O2", "activation": "-0.087% (inactive)"},
      {"smiles": "COc1ccc(-c2ccccc2[C@H]2[C@@H](C#N)N(C(=O)C3CCC3)[C@@H]2CO)cc1", "activation": "-0.0965% (inactive)"},
      {"smiles": "Cc1cccc(NC(=O)CSc2nc3[nH]ncc3c(=O)[nH]2)c1", "activation": "-0.483% (inactive)"},
      {"smiles": "CC1(C)OC(=O)C2=C(C[C@@H](C3CCCC3)O[C@@H]2c2ccc(Cl)cc2)O1", "activation": "-0.0095% (inactive)"},
      {"smiles": "C[C@H](CO)N1C[C@H](C)[C@H](CN(C)C(=O)Nc2ccc(F)cc2)Oc2c(NC(=O)c3cnccn3)cccc2C1=O", "activation": "0.893% (inactive)"},
      {"smiles": "CCCCCCCNC(=O)C1(CC2CC(c3cccc(Br)c3)=NO2)CCN(C(=O)c2cc(OCC)c(OCC)c(OCC)c2)CC1", "note": "(stereo unspecified)", "activation": "0.076% (inactive)"},
      {"smiles": "COCCCNC(=O)C[C@H]1C[C@@]2(C(=O)OC)C(=C[C@H](C(C)(C)C)O[C@@H]2C)N(Cc2ccc3c(c2)OCO3)C1=O", "activation": "-0.0885% (inactive)"},
      {"smiles": "CCOC(=O)C1=C(C(=O)OCC)C2N(Cc3ccc(C#N)cc3)c3ccccc3[C@@]23C[C@@H](C(=O)OC)N(S(=O)(=O)c2ccc(F)cc2)C3=N1", "note": "(stereo partly specified)", "activation": "-0.148% (inactive)"},
      {"smiles": "COc1ccc(S(=O)(=O)NCCOc2ccccc2)cc1F", "activation": "-0.118% (inactive)"},
      {"smiles": "Cc1noc(C)c1NC(=O)Nc1ccc2c(c1)CC(=O)N([C@@H](C)CO)C[C@@H](C)[C@@H](CN(C)Cc1ccc(Cl)c(Cl)c1)O2", "activation": "449% (active)"},
      {"smiles": "Cc1ccccc1-c1csc(C(O)c2cccc(Cl)c2)n1", "note": "(stereo unspecified)", "activation": "0.0645% (inactive)"},
      {"smiles": "CN[C@H]1C[C@H]2c3cc(Oc4ccccc4C)ccc3CCN2C(=O)[C@H]1[C@H](C)O", "activation": "-1.54% (inactive)"},
      {"smiles": "O=C(c1ccco1)N1CCN(C(=S)Nc2cc(F)cc(F)c2)CC1", "activation": "-1.13% (inactive)"},
      {"smiles": "O=S1(=O)CCN(C2CCCCCCCCCCC2)CC1", "activation": "-0.851% (inactive)"},
      {"smiles": "Cc1cc2nc(-c3ccc(F)cc3)c(Cc3ccsc3)n2c(C)c1Br", "activation": "0.0835% (inactive)"},
      {"smiles": "Cc1noc(C)c1NC(=O)Nc1ccc2c(c1)C(=O)N([C@@H](C)CO)C[C@H](C)[C@H](CN(C)S(=O)(=O)c1ccc(Cl)cc1)O2", "activation": "-0.247% (inactive)"},
      {"smiles": "COc1ccccc1S(=O)(=O)N[C@@H]1CC[C@H](CCn2cc(C3CCCC3)nn2)O[C@H]1CO", "activation": "-0.101% (inactive)"},
      {"smiles": "Cc1nc(N2CCC(C)CC2)c2c(C)c(C(=O)Nc3cc(F)ccc3C)sc2n1", "activation": "0.651% (inactive)"},
      {"smiles": "CC(Sc1ccc(S(=O)(=O)N2CCN(C)CC2)cn1)C(=O)NC1CCCC(C)C1C", "note": "(stereo unspecified)", "activation": "-0.0545% (inactive)"},
      {"smiles": "COc1ccc(C2/C(=C(/O)c3ccccc3)C(=O)C(=O)N2C)c(OC)c1", "note": "(stereo unspecified)", "activation": "0.122% (inactive)"},
      {"smiles": "C[C@@H]1CN([C@@H](C)CO)C(=O)Cc2cc(NC(=O)NC3CCCCC3)ccc2O[C@H]1CN(C)C(=O)Nc1ccc(C(F)(F)F)cc1", "activation": "0.389% (inactive)"},
      {"smiles": "O=C(CNS(=O)(=O)c1ccccc1)N1CCN(C(=O)c2ccco2)CC1", "activation": "0.056% (inactive)"}
    ]}
  ]
}
